Results reported in paper PMC3726261 (Cancer, 2012).

How the values were obtained:
[1] = Pharmacokinetics: plasma R-150033 by LC-MS/MS after oral efatutazone; type: in vivo, human; conditions: 0.10 to 1.15 mg twice daily; single and multiple doses
Method in brief: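 Adults with advanced solid malignancies took oral doses twice daily in 21-day cycles, in cohorts of 3 to 6 at 0.10–1.15 mg. Plasma was sampled at baseline and 0.5, 1, 2, 3, 4, 6 and 8–10 h after the first dose on day 1 of cycles 1 and 2. Active metabolite R-150033 was measured by validated LC-MS/MS. AUC, Cmax and Tmax were derived; accumulation was AUC0-tau/AUC0–12, and steady state was judged from trough levels.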

[2] = system: recurrent metastatic liposarcoma; conditions: patients with recurrent metastatic liposarcoma; cited from earlier work
[3] = system: prostate-specific antigen levels; conditions: small percentage of prostate cancer patients; cited from earlier work

With `Cc1cc(Oc2ccc3nc(COc4ccc(CC5SC(=O)NC5=O)cc4)n(C)c3c2)cc(C)c1N` (stereo not drawn) [R-150033] the “Dose proportionality of exposure (AUC and Cmax)” value [1] was “dose proportional”.

For `CCc1ccc(CCOc2ccc(CC3SC(=O)NC3=O)cc2)nc1` (stereo not drawn) [pioglitazone], the Disease stabilization [2] is given as “prolonged disease stabilization”.

For `CN(CCOc1ccc(CC2SC(=O)NC2=O)cc1)c1ccccn1` (stereo not drawn) [rosiglitazone], the “Effect on prostate-specific antigen levels” value [3] is given as “either decreased or prolonged the stabilization of prostate-specific antigen levels”.
